Reference: ChEMBL document CHEMBL3392953, “Synthesis and biological evaluation of furanoallocolchicinoids” (J Med Chem, 2015)

Key:
Mus musculus [1] = assay: Toxicity in C57BL/6 mouse assessed as interphase microtubule de-stabilizing activity by measuring leakage of rhodamine through the gut at 1 mg/kg, iv co-administered with rhodamine B by fluorimetry; assay type: organism-based; parameters: dose 1 mg/kg, route intravenous; settings: in vivo
In short: (§1)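 Intact mice, 6–8 wk, 3 per group; compound dissolved in DMSO at 20 mM, 4 µl diluted into 200 µl saline (1 mg/kg), mixed with 50 µl rhodamine B, single i.v. injection; controls DMSO plus rhodamine B. Killed 4 h later; organs cut, extracted in 0.3N acid in ethanol 2 h at 37 °C, centrifuged, supernatant fluorescence read with 540 nm filter.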

Mus musculus [2] = assay: Toxicity in C57BL/6 mouse assessed as interphase microtubule de-stabilizing activity by measuring influx of rhodamine in to heart at 1 mg/kg, iv co-administered with rhodamine B by fluorimetry; assay type: organism-based; parameters: dose 1 mg/kg, route intravenous; settings: in vivo; in short: as §1
Mus musculus [3] = assay: Toxicity in C57BL/6 mouse assessed as interphase microtubule de-stabilizing activity by measuring influx of rhodamine in to spleen at 1 mg/kg, iv co-administered with rhodamine B by fluorimetry; assay type: organism-based; parameters: dose 1 mg/kg, route intravenous; settings: in vivo; in short: as §1
[4] = Reduction in blood-brain barrier permeability in […]; assay type: ADME, tissue-based, C57BL/6, Endothelial cell; parameters: scale not given: the % may be the effect or the level left; settings: mouse; in short: as §1
[5] = Inhibition of lamb brain tubulin polymerization assessed as reduction in microtubule assembly by spectrophotometry; parameters: species or system Ovis aries
In short: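 Tubulin purified from lamb brain by ammonium sulfate fractionation and ion-exchange chromatography. Assembly in 20 mM sodium phosphate, 1 mM EGTA, 10 mM MgCl2, 3.4 M glycerol, 1 mM GTP, pH 6.5, started by warming to 37 °C; turbidity followed at 350 nm over time. Inhibition plotted against ligand:tubulin molar ratio.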

ASPC1 = assay: Cytotoxicity against human AsPC1 cells after 72 hrs by MTT assay; assay type: functional, cell-based; settings: ASPC1, 72 h
In short: (§2)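 Cells seeded at 3x10^5 cells/mL 24 h before assay (HEK293, AsPC-1 in DMEM; Jurkat, W1308 in RPMI-1640; 10% FCS, 2-ME). Tenfold dilutions from […] to 1 nM added; untreated cells as controls. 72 h incubation, MTT 250 µg/ml added for last 6 h, formazan dissolved in DMSO, OD read. IC50 from titration curves; inhibition index = 1 − OD(treated)/OD(control).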

HEK293 = assay: Cytotoxicity against HEK293 cells after 72 hrs by MTT assay; assay type: functional, cell-based; settings: Homo sapiens, HEK293, 72 h; in short: as §2
Jurkat = assay: Cytotoxicity against human Jurkat cells after 72 hrs by MTT assay; assay type: functional, cell-based; in short: as §2
[6] = Cytotoxicity against mouse W1308 cells after 72 hrs by MTT assay; assay type: functional, cell-based; settings: W1308, 72 h; in short: as §2

Structure (SMILES)	Activity (Mus musculus [1])	Activity (Mus musculus [2])	Activity (Mus musculus [3])	Activity [4]	ligand/tubulin molar ratio [5]	IC50 (ASPC1)	IC50 (HEK293)	IC50 (Jurkat)	IC50 [6]
COc1cc2c(c(OC)c1OC)-c1ccc(OC)c(=O)cc1[C@@H](NC(C)=O)CC2 [COLCHICINE]	Toxic	Toxic	Toxic	–	–	–	–	–	–
COc1ccc(/C=C\c2cc(OC)c(OC)c(OC)c2)cc1O [COMBRETASTATIN A4]	Toxic	Toxic	Toxic	40%	0.09	–	–	–	–
CCN(CC)Cc1cc2cc3c(cc2o1)[C@@H](NC(C)=O)CCc1cc(OC)c(OC)c(OC)c1-3	–	–	–	–	–	20 µM	> 100 µM	> 100 µM	> 100 µM
